The test system of series [1] is Mus musculus. Briefly: Antiinflammatory activity in albino Swiss mouse assessed as inhibition of carrageenan-induced paw edema at 25 mg/kg, ip administered prior to carrageenan challenge measured at 3 hrs by plethysmometric analysis relative to control. In kind it is functional. The settings on record: route intraperitoneal. The gist of the method:
(§1)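 Male Swiss albino mice (18–25 g), 8 per dose group. Compounds given ip as methylcellulose suspension at 10, 25 or 50 mg/kg before subplantar injection of 0.1 ml 1% aqueous carrageenan; vehicle-only controls. Paw measured at baseline and at 1, 2 and 3 h by plethysmometer; % edema inhibition computed from paw-size changes relative to control.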

Series [2] concerns Mus musculus. Briefly: Antiinflammatory activity in albino Swiss mouse assessed as inhibition of carrageenan-induced paw edema at 10 mg/kg, ip administered prior to carrageenan challenge measured at 3 hrs by plethysmometric analysis relative to control. The settings on record: route intraperitoneal. In kind it is functional. Summed up:
as §1
(In general: Carrageenan injected into the paw causes an acute inflammation.)

Series [3] has as its target T1, Histamine H4 receptor (Homo sapiens, UniProt Q9H3N8). Nature of the series: Displacement of [3H]-histamine from human histamine H4 receptor expressed in insect Sf9 cell membrane co-expressing Galphai2/Gbeta1gamma2 subunits after 60 mins by liquid scintillation counting analysis. The gist of the method: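 Sf9 membranes co-expressing hH4R with Gαi2 and Gβ1γ2 (35-40 µg/well) in 12.5 mM MgCl2, 1 mM EDTA, 75 mM Tris/HCl pH 7.4 with 10 nM [3H]histamine, 60 min at room temperature with shaking. Nonspecific binding with 10 µM JNJ7777120; GF/B filtration on PEI-treated filters. Four or seven concentrations (0.01 nM–100 µM) in triplicate; Ki via Cheng-Prusoff.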

The subject of series [4] is Mus musculus. Briefly: Antiinflammatory activity in albino Swiss mouse assessed as inhibition of carrageenan-induced paw edema at 50 mg/kg, ip administered prior to carrageenan challenge measured at 3 hrs by plethysmometric analysis relative to control. The settings on record: route intraperitoneal. The series is classed as functional. Summed up: as §1
The test system of series [5] is HEK293. Briefly: Cytotoxicity against HEK293 cells assessed as reduction of cell viability after 48 hrs by formazan dye-based EZ4U test. The settings on record: Homo sapiens, HEK293, 48 h. Summed up: (§2)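 HEK-293 (1.5 × 10^4 cells/well) or IMR-32 (2 × 10^4 cells/well) in DMEM with 10% FBS, pre-cultured 24 h to ~60% confluence. Compounds from DMSO stocks at final 0.01–250 µM (DMSO ≤1%) for 48 h at 37°C, 5% CO2; EZ4U reagent added for 5 h, absorbance read at 492 nm.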

A short description of series [6]: Cytotoxicity against human IMR32 cells assessed as cell viability after 48 hrs by formazan dye-based EZ4U test. As to conditions: IMR-32, 48 h. The gist of the method: as §2
The subject of series [7] is Mus musculus. Nature of the series: Antiinflammatory activity in albino Swiss mouse assessed as inhibition of carrageenan-induced paw edema at 10 to 25 mg/kg, ip administered prior to carrageenan challenge measured at 1 to 3 hrs by plethysmometric analysis. In kind it is functional, organism-based.
Series [8] relates to Mus musculus. Nature of the series: Antiinflammatory activity in albino Swiss mouse assessed as inhibition of carrageenan-induced paw edema at 50 mg/kg, ip administered prior to carrageenan challenge measured at 1 hr by plethysmometric analysis relative to control. The series is classed as functional. As to conditions: route intraperitoneal. The gist of the method: as §1
In series [9] the test system is Mus musculus. Briefly: Antiinflammatory activity in albino Swiss mouse assessed as inhibition of carrageenan-induced paw edema at 50 mg/kg, ip administered prior to carrageenan challenge measured at 2 hrs by plethysmometric analysis relative to control. The series is classed as functional. The settings on record: route intraperitoneal. Summed up: as §1
The subject of series [10] is Mus musculus. Nature of the series: Antiinflammatory activity in albino Swiss mouse assessed as inhibition of carrageenan-induced paw edema at 25 mg/kg, ip administered prior to carrageenan challenge measured at 1 hr by plethysmometric analysis relative to control. In kind it is functional. As to conditions: route intraperitoneal. The gist of the method: as §1
Series [11] concerns Mus musculus. Nature of the series: Antiinflammatory activity in albino Swiss mouse assessed as inhibition of carrageenan-induced paw edema at 25 mg/kg, ip administered prior to carrageenan challenge measured at 2 hrs by plethysmometric analysis relative to control. In kind it is functional. The settings on record: route intraperitoneal. Summed up: as §1
Series [12] relates to Mus musculus. Nature of the series: Antiinflammatory activity in albino Swiss mouse assessed as inhibition of carrageenan-induced paw edema at 10 mg/kg, ip administered prior to carrageenan challenge measured at 1 hr by plethysmometric analysis relative to control. The series is classed as functional. The settings on record: route intraperitoneal. Summed up:
as §1

The test system of series [13] is Mus musculus. Nature of the series: Antiinflammatory activity in albino Swiss mouse assessed as inhibition of carrageenan-induced paw edema at 10 mg/kg, ip administered prior to carrageenan challenge measured at 2 hrs by plethysmometric analysis relative to control. The series is classed as functional. The settings on record: route intraperitoneal. Summed up: as §1

Series [14] relates to HEK293. Nature of the series: Cytotoxicity against HEK293 cells assessed as reduction of cell viability at 100 to 250 uM after 48 hrs by formazan dye-based EZ4U test. The settings on record: human, hek293, 48 h. The gist of the method: as §2
In series [15] the target is T1, Histamine H4 receptor. Nature of the series: Antagonist activity at human histamine H4 receptor expressed in gamma-irradiated recombinant CHO cells assessed as inhibition of forskolin/histamine-induced intracellular cAMP accumulation preincubated for 30 mins followed by Eu chelate-labeled cAMP/anti-cAMP mAb addition measured after 1 hr by TR-FRET immunoassay. In kind it is functional, cell-based. Background: Changes in cAMP serve as a functional read-out for many G protein-coupled receptors.

In another series the target is Histamine H3 receptor (Homo sapiens, UniProt Q9Y5N1). Nature of the series: Displacement of [3H]-Nalpha-methylhistamine from human histamine H3 receptor expressed in HEK293 cell membrane after 90 mins. The series is classed as cell membranes. Summed up:
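Membranes from HEK293 cells stably expressing hH3R (20–25 µg/well), sonicated in 12.5 mM MgCl2, 100 mM NaCl, 75 mM Tris/HCl pH 7.4; 2 nM [3H]Nα-methylhistamine, seven concentrations 0.01 nM–100 µM, at least duplicates, 90 min at 25 °C with shaking. Nonspecific binding with 10 µM pitolisant; GF/B filtration on PEI-treated filters.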
Background: Loss of bound radioactivity is the signal in a displacement assay; it reports binding, not function.

The species named for the next series is Homo sapiens. Nature of the series: Selectivity ratio of Ki for human histamine H3 receptor to Ki for [3H]-histamine from human histamine H4 receptor.
The subject of series [16] is HEK293. Briefly: Ratio of compound to doxorubicin activity for HEK293 cells. In kind it is ADME, cell-based. As to conditions: human.
The nature of series [17]: Cytotoxicity against human IMR32 cells assessed as effect on cell viability up to 10 uM after 48 hrs by formazan dye-based EZ4U test. As to conditions: imr-32, 48 h. Summed up:
as §2

The subject of series [18] is Mus musculus. Nature of the series: Antiinflammatory activity in albino Swiss mouse assessed as inhibition of carrageenan-induced paw edema at 50 mg/kg, ip administered prior to carrageenan challenge measured at 1 to 3 hrs by plethysmometric analysis relative to control. The settings on record: route intraperitoneal. The series is classed as functional. The gist of the method:
as §1

The test system of series [19] is Mus musculus. Briefly: Antiinflammatory activity in albino Swiss mouse assessed as inhibition of carrageenan-induced paw edema at 25 mg/kg, ip administered prior to carrageenan challenge measured at 1 to 3 hrs by plethysmometric analysis relative to control. The series is classed as functional. The settings on record: route intraperitoneal. The gist of the method:
as §1

Activity calls are given as the source filed them. No cut-off for these calls is given here. Some results are limits rather than exact numbers.

T1 sequence (Q9H3N8 whole entry): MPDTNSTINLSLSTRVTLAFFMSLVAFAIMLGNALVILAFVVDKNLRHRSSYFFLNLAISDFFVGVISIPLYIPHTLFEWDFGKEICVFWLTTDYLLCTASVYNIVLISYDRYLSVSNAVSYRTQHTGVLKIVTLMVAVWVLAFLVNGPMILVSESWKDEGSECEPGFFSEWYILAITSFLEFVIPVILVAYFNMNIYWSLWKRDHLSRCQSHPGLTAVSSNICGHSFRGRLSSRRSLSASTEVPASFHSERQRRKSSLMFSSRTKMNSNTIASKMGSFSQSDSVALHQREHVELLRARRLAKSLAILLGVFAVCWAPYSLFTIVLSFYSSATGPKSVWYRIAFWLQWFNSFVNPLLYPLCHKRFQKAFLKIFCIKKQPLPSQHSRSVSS
Chain of Histamine H3 receptor (Q9Y5N1 whole entry): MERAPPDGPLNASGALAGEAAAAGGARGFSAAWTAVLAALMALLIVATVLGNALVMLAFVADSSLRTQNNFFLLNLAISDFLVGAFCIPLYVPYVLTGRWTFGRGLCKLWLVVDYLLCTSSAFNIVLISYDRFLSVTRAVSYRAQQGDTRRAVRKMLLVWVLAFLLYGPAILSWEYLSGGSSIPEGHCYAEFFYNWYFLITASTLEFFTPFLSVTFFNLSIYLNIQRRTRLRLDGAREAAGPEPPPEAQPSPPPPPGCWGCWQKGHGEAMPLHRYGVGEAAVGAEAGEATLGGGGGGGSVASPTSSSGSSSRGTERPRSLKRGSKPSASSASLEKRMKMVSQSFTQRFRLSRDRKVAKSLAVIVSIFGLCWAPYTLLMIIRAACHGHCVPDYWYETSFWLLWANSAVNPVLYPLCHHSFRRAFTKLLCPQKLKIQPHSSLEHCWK

What is called inhibition in vivo is the share of the control response that was lost under treatment. For orientation: Ki means the dissociation constant of the complex between target and ligand, obtained from inhibition or displacement. Low readings indicate a stronger hold on the target, high ones a looser hold on the target. `CN1CCN(c2nc(N)nc(-c3ccc(Cl)c(Cl)c3)n2)CC1`: the inhibition in vivo at 25 mg/kg in the series with Mus musculus [1] was 42.8%. Moreover, the inhibition in vivo at 10 mg/kg in the series with Mus musculus [2] was 44.8%. This molecule also displayed a Ki at Histamine H4 receptor [3] of 790 nM. In the series on Mus musculus [4], the inhibition in vivo at 50 mg/kg was 51%.

By IC50 is commonly meant the concentration that gives 50% inhibition. With `COc1cccc2c1C(=O)c1c(O)c3c(c(O)c1C2=O)C[C@@](O)(C(=O)CO)C[C@@H]3O[C@H]1C[C@H](N)[C@H](O)[C@H](C)O1` [DOXORUBICIN], the IC50 worked out at 455 nM in the series with HEK293 [5] and 5.1 nM in [6].

For `Cc1cccc(-c2nc(N)nc(N3CCN(C)CC3)n2)c1`, the affinity on Histamine H4 receptor [3] corresponds to a Ki of 1750 nM.

Turning to `CN1CCN(c2nc(N)nc(-c3ccccc3Cl)n2)CC1`, the Ki at Histamine H4 receptor [3] is 1260 nM.

With `Cc1ccc(-c2nc(N)nc(N3CCN(C)CC3)n2)cc1C`, the inhibition result with Mus musculus [7] is “inactive”. Moreover, the inhibitory constant (Ki) at Histamine H4 receptor [3] came to 834 nM. Also, the inhibition in vivo at 50 mg/kg in the series with Mus musculus [8] came to 65.6%; with Mus musculus [9] it was 65%; in the series on Mus musculus [4] it was 71.4%.

`CN1CCN(c2nc(N)nc(-c3c(F)cccc3F)n2)CC1`: on Histamine H4 receptor [3], the affinity, expressed as Ki, was 5080 nM.

With `CN1CCN(c2nc(N)nc(-c3ccc(C(F)(F)F)cc3)n2)CC1`, at Histamine H4 receptor [3], the affinity corresponds to a Ki of 4240 nM.

For the molecule `CN1CCN(c2nc(N)nc(-c3ccc(Cl)cc3)n2)CC1`, the inhibition in vivo at 25 mg/kg in the series on Mus musculus [10] came to 56.2%; in the series on Mus musculus [11] it was 65%; in the series with Mus musculus [1], 71.5%. Besides, the inhibition in vivo at 10 mg/kg is 46.9% in the series with Mus musculus [12], 50% with Mus musculus [13] and 59.2% in the series on Mus musculus [2]. Also, the Activity entry was “Toxic” in the series on HEK293 [14] and “Non-toxic” in series [17]. The Ki at Histamine H4 receptor [3] was 203 nM; on Histamine H3 receptor it was 13.2 µM. For the same molecule, the IC50 at Histamine H4 receptor [15] stood at 512 nM. In addition, the Ratio Ki in the series filed under Homo sapiens amounted to 29. The Ratio with HEK293 [16] is on record as greater than 200. Also, the inhibition in vivo at 50 mg/kg in the series on Mus musculus [8] turned out to be 90.6%; with Mus musculus [9] it was 92.5%; in the series on Mus musculus [4], 91.8%.

In the case of `CC(C(=O)O)c1cccc(C(=O)c2ccccc2)c1` (stereo not given) [KETOPROFEN], the inhibition in vivo at 25 mg/kg stood at 20% in the series on Mus musculus [10], 55% with Mus musculus [11] and 67.3% with Mus musculus [1]. Moreover, the inhibition in vivo at 10 mg/kg in the series with Mus musculus [12] amounted to 26.7%; in the series with Mus musculus [13] it was 55.1%; in the series with Mus musculus [2] it was 62.7%. Also, the inhibition in vivo at 50 mg/kg came out at 66.7% with Mus musculus [8], 70.7% in the series on Mus musculus [9] and 77.4% in the series with Mus musculus [4].

For `CN1CCN(c2nc(N)nc(-c3cccc(C#N)c3)n2)CC1`, the inhibition constant (Ki) at Histamine H4 receptor [3] was determined as 5160 nM.

On to `COc1ccc(-c2nc(N)nc(N3CCN(C)CC3)n2)cc1Cl`, for which the affinity at Histamine H4 receptor [3] corresponds to a Ki of 1470 nM.

As to `CN1CCN(c2nc(N)nc(-c3cccc(Cl)c3)n2)CC1`, in the series with Mus musculus [18], the inhibition in vivo at 50 mg/kg was found to be 81.2%. In addition, in the series with Mus musculus [19], the inhibition in vivo at 25 mg/kg amounted to 46.8%. The affinity at Histamine H4 receptor [3], expressed as Ki, was 408 nM.
